# High-throughput results deposited in PubChem by several laboratories.
# Compounds with a hit are over-represented: about 2.1% of the library has one in this group of screens.
# TLR4-MyD88 BLA: inhibitors of TLR4-MyD88 association in cells, primary screen, cell-based, HeLa CL3-4, BLA complementation, FRET ratio; Toll-like receptor 4 (Homo sapiens) + Myeloid differentiation primary response protein …; HeLa CL3-4 TLR4/MyD88 BLA complementation; inhibition, % at 8.4 µM; 200,000 tested, 0.18% active; AID 861, 2007; in the data active = inhibition above about 25%;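 also: 0% = vehicle and 100% = reference inhibitor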
# NOD2 RIPK2 PPI: NOD2-RIPK2 binding disruptors in cells, primary screen, fluorescence, CHO cells, BLA complementation; inhibition, % at 4.98 µM; CCF4 ratio; Receptor-interacting serine/threonine-protein kinase 2 (Homo sapiens), O43353; 360,000 tested, 0.38% active; in the data active = inhibition above about 21%;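 also: 0% = vehicle only and 100% = reference blocker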
# MC4R antagonist: MC4R antagonists of cAMP signaling, primary screen, cell-based, TR-FRET, antagonist arm of biased-ligand search. Melanocortin receptor 4 (Homo sapiens), P32245. MC4R-expressing cells, MTII-stimulated cAMP, LANCE TR-FRET. inhibition, % at 6.5 µM. 360,000 tested, 0.48% active;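 active = inhibition above its plate's cutoff, the mean of tested wells on that plate plus 3 SD, cut at about 29% in these data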;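 also: 0% = Melanotan II alone and 100% = Melanotan II plus saturating MCL0020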
#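 Assay system: U2OS cells stably expressing human melanocortin 4 receptor (MC4R) / Dosing: 6.5 µM / Timing: compound 30 min, challenge 1 h, detection 1 h / Measured by: Eu-cAMP/anti-cAMP TR-FRET, emission 671 nm / Replicates: singlicate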
# TLR9-MyD88 block: inhibitors of TLR9-MyD88 association in cells, primary screen, cell-based, CHO, BLA complementation, fluorescence; CCF4 FRET ratio; inhibition, % at 4.98 µM; 340,000 tested, 0.21% active; AID 504734, 2011; Toll-like receptor 9 (Homo sapiens) + Myeloid differentiation primary response protein …;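 active = inhibition above the mean over all tested compounds plus 3 SD, cut at about 21% in these data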;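 also: 0% = DMSO only wells and 100% = clavulanate BLA inhibitor control wells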
# Target sequence (Q99836 whole entry, looked up): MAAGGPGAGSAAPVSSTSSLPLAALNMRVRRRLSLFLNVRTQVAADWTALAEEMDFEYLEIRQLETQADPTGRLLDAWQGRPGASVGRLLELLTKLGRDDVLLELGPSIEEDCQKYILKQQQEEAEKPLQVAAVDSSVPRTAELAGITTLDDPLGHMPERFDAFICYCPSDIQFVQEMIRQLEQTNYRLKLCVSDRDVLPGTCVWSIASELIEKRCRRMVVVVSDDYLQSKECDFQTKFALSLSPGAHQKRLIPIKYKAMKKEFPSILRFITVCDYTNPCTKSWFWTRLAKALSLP
# Target sequence (Q9NR96 whole entry, looked up): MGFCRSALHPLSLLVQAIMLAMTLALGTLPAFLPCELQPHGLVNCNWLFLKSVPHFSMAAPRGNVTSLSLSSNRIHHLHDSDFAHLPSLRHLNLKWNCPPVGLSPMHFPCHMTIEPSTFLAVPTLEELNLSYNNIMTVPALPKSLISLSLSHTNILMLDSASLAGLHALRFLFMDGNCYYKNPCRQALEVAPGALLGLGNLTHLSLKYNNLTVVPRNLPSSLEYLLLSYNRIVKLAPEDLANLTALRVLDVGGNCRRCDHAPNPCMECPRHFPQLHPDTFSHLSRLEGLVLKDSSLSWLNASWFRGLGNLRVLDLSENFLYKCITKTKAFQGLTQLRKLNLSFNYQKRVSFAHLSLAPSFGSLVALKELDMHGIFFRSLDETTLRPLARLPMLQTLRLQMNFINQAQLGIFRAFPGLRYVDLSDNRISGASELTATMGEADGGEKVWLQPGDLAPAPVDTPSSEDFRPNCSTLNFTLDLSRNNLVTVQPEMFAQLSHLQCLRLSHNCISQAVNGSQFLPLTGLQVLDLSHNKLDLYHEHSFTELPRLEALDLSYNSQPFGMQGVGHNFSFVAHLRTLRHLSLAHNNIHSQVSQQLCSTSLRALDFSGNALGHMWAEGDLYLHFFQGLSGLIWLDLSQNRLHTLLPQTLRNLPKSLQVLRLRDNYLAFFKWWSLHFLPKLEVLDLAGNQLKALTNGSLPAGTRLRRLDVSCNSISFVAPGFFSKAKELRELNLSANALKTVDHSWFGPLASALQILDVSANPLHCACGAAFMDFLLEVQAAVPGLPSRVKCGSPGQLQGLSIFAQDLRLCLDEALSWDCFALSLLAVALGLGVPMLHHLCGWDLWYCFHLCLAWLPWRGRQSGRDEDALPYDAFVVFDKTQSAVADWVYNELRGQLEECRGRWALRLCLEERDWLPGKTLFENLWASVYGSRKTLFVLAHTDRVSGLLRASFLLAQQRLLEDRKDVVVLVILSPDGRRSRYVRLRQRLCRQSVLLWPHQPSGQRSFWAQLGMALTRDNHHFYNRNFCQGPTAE
# MIN6 prolif-1: inducers of MIN6 beta-cell proliferation, primary screen, ATP luminescence, uHTS; MIN6 cells proliferation, ATPlite luminescence, 48 h; cells starved in 0.2% serum; 100% = growth in 10% serum; proliferation, % at 10 µM; 330,000 tested, 0.29% active; AID 2380, 2010;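 active = compounds whose signal lies at least 3.5 SD above the mean of all wells on their plate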;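 also: 0% = DMSO-treated cells in low-serum medium and 100% = 10% serum control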
# MC4R ag barr: MC4R agonists recruiting beta-arrestin, primary screen, cell-based, luminescence, agonist arm of biased-ligand search. Melanocortin receptor 4 (Homo sapiens), P32245. U2OS MC4R beta-arrestin complementation; percent of melanotan II response, DMSO zero. activation, % at 8.9 µM. 360,000 tested, 0.98% active. AID 540308, 2011;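 active = activation above a per-plate cutoff, the mean activation of sample wells on that plate plus 3 SD, cut at about 8% in these data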
# TLR4 MyD88 cnf: TLR4-MyD88 association inhibitors, retest, confirmation, cell-based, HeLa CL3-4, BLA complementation, FRET ratio. 350 tested, 50% active. CCF4 FRET ratio. inhibition, % at 8.4 µM. shares compounds with TLR4-MyD88 BLA;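 active = mean inhibition across three repeat runs above about 25% carried over from the earlier screen, limit read from the data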;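 also: plate controls were DMSO only for no effect and clavulanic acid blocking BLA at full dose for full effect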
# BLA inh HeLa: counter-screen for TLR4-MyD88 inhibitors: beta-lactamase reporter inhibitors; shares compounds with TLR4-MyD88 BLA; HeLa BLA reporter, CCF4 FRET ratio; inhibition, % at 8.4 µM; 350 tested, 63% active;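 active = mean inhibition over three repeats above about 26% taken from the earlier screen, limit read from the data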;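 also: HeLa cells stably expressing beta-lactamase reporter as counterscreen for TLR4-MyD88 inhibitors; 0% = DMSO and 100% = clavulanic acid full inhibition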
# MIN6 prolif-2: inducers of beta-cell proliferation in MIN6, confirmation, MIN6 cells, mouse; 920 tested, under 10 active; ATPlite luminescence, 48 h; cells kept in 0.2% serum; scaled between 0.2% and 10% serum; AID 463095, 2010; shares compounds with MIN6 prolif-1; proliferation increase, % at 50 µM;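 active = proliferation increase above 40% at any of the four tested concentrations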
# TLR9-MyD88 conf: TLR9-MyD88 association inhibitors, retest, confirmation, cell-based, CHO, BLA complementation, fluorescence, triplicate; shares compounds with TLR9-MyD88 block; CCF4 FRET ratio; inhibition, % at 4.98 µM; 680 tested, 51% active;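 active = mean inhibition across three repeats above about 21% taken from the earlier screen, limit read from the data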;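 also: blue over green emission ratio reports constitutive TLR9 MyD88 association via BLA complementation; 0% = DMSO vehicle wells and 100% = clavulanate BLA inhibitor wells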
# BLA counter-1: beta-lactamase reporter inhibitors in CHO cells, artefact control for TLR9-MyD88 binding inhibitor project, cell-based, fluorescence; CHO-BLA cells, CCF4 FRET ratio, BLA reporter; inhibition, % at 4.98 µM; shares compounds with TLR9-MyD88 block; 680 tested, 7% active;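 active = mean inhibition above a 50% cutoff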;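 also: counterscreen of TLR9-MyD88 hits on CMV-driven BLA in CHO-K1 cells; 0% = DMSO alone and 100% = clavulanate blocking BLA; higher means less blue over green ratio so more BLA blockade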
# TLR9 CHO cytotox: CHO cell viability loss – luminescence, single concentration, cytotoxicity control for TLR9-MyD88 binding inhibitor project. inhibition, % at 4.98 µM. 680 tested, 39% active. TLR9-MyD88 CHO cells cytotoxicity. shares compounds with TLR9-MyD88 block; in the data active = inhibition above about 11%
# NOD2 RIPK2 conf: NOD2-RIPK2 binding disruptors, retest, confirmation, fluorescence, CHO cells, BLA complementation, triplicate; CCF4 FRET; inhibition, % at 4.98 µM; shares compounds with NOD2 RIPK2 PPI; 1,200 tested, 70% active;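 active = mean inhibition across replicates above a set limit taken from the earlier primary screen, cut at about 21% in these data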;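 also: 0% = DMSO-only wells and the high end = clavulanate BLA-blocked wells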
# BLA counter-2: hits BLA reporter in NOD2-RIPK2 inhibitor counterscreen | 1,200 tested, 57% active | CHO BLA reporter, CCF4 FRET ratio | inhibition, % at 4.98 µM | shares compounds with NOD2 RIPK2 PPI;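 active = mean inhibition above the low-control mean inhibition plus three low-control SD, cut at about 11% in these data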;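 also: 0% = DMSO only wells and 100% = clavulanate high control wells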
# * = called active by the depositor; nt = no result given.
SMILES,TLR4-MyD88 BLA,NOD2 RIPK2 PPI,MC4R antagonist,TLR9-MyD88 block,MIN6 prolif-1,MC4R ag barr,others
CNC(=O)O/N=C/c1nn(C(=O)C(C)(C)C)cc1Br,nt,7,8,-19,5.1*,0,MIN6 prolif-2=-2
Cc1ccc(-n2c(-c3cccs3)nc3ccccc3c2=O)cc1,2,8,3,2,9.3*,-1,MIN6 prolif-2=-4
CCCCN=C[C@]12CCC(O)CC1(O)CCC1[C@@H]2CC[C@]2(C)[C@H](C3C=CC(=O)O3)CCC12O (stereo not given in full),nt,-7,-2,-12,-2,35*,
COc1cc2occc2c2oc(=O)ccc12,-12,-8,-4,1,-1,2,
CC(=O)OC1C(O)C2=C3C4(C)C1C(C)(C)C(=O)CC4C3(O)C(OC(C)=O)C1(CC1C)C2=O (stereo not given),nt,-20,nt,nt,nt,nt,
COC(=O)[C@@H]1N=C(c2ccc(OC)cc2)O[C@]12C(=O)N(C)c1ccc(Cl)cc12,nt,-8,nt,nt,nt,nt,
Cc1cc2c(C(F)(F)F)cc(=O)oc2c2c1NCCC2,31*,20,-21,15,-1,0,TLR4 MyD88 cnf=54*;BLA inh HeLa=55*
CC1=CC(=C2C(=O)NC(=O)NC2=O)C=C(C(F)(F)F)N1Cc1ccccc1,-6,-2,2,2,9.2*,-2,MIN6 prolif-2=4
CN1C2CCC1/C(=C/c1ccccn1)C(=O)/C2=C\c1ccccn1,-2,30*,6,24*,nt,-2,TLR9-MyD88 conf=18;BLA counter-1=7;TLR9 CHO cytotox=99*;NOD2 RIPK2 conf=42*;BLA counter-2=10
CCC(=NCCN1CCOCC1)c1c(O)n(-c2ccccc2C)c(=O)[nH]c1=O,-10,-6,2,-3,0,-1,
C[C@H]1O[C@@H](OC2CC[C@]3(C=O)[C@H]4CC[C@]5(C)[C@@H](C6=CC(=O)OC6)CC[C@]5(O)[C@@H]4CC[C@]3(O)C2)CC2OC(C)(C)OC21 (stereo not given in full),nt,-4,-3,-11,nt,40*,
C[C@H](CO)N1C[C@H](C)[C@H](CN(C)C(=O)Oc2ccccc2)OCc2cnnn2CCCC1=O,nt,2,5,-3,nt,1,
O=C1/C(=C/c2ccccc2)C[C@@]2(O)[C@H]3Cc4ccc(O)c5c4[C@@]2(CCN3CC2CC2)C1O5 (stereo not given in full),nt,35*,-3,7,-5,-4,
COC1CCC(OC2CC(C3(C)CCC4(CC(O)C(C)C(C(C)/C=C(\C)C(=O)C(C)CC(C)C(=O)O)O4)O3)OC3(OC(C4OC(O)(CO)C(C)CC4C)CC3C)C2C)OC1C (stereo not given),nt,7,8,-6,nt,19*,
O=C1c2cccc(N3CCNCC3)c2C2CCCCN12 (stereo not given),nt,0,nt,nt,nt,nt,
O=c1cc(C(F)(F)F)c2cc3c4c(c2o1)CCCN4CCC3,54*,68*,-11,46*,3,-1,TLR4 MyD88 cnf=49*;BLA inh HeLa=81*;TLR9-MyD88 conf=51*;BLA counter-1=55*;TLR9 CHO cytotox=-1;NOD2 RIPK2 conf=63*;BLA counter-2=76*
CCOC(=O)[C@]12Cc3cc(C)ccc3[C@H]1N(C)C(=O)c1cc(OC)ccc12,nt,-4,nt,nt,nt,nt,
CC(C)C[C@@H]1COc2cccc(N3CCN(C)CC3)c2S(=O)(=O)N1,nt,1,nt,nt,nt,nt,
CCC1(OC(=O)c2ccccc2)CC(C)N(C)CC1C (stereo not given),nt,-6,2,-2,7.0*,-1,MIN6 prolif-2=-3
CC1(C)OC(c2ccccc2)=C/C(=C/C=C2C(=O)NC(=S)NC2=O)O1,67*,nt,nt,nt,-1,nt,TLR4 MyD88 cnf=63*;BLA inh HeLa=90*
CCN(CC)C(=O)COc1cc(C)cc2oc(=O)c3c(c12)CCCC3,nt,-4,8,5,6.6*,0,MIN6 prolif-2=2
CCCCC(=O)N/N=C/c1c(O)n(Cc2ccco2)c(=O)[nH]c1=O,1,7,8,-5,-2,-2,
CNC(=O)C[C@H]1CC[C@@H]2NC[C@H](O)COC[C@H]2O1,nt,-3,nt,nt,nt,nt,
C[C@]12CC[C@H]3[C@@H](CC[C@]4(O)C[C@@H](O)CC[C@]34C=O)[C@@]1(O)CC[C@@H]2C1=CC(=O)OC1,nt,2,3,7,-4,27*,
CC12CC[C@H]3[C@@H](CCC4(O)C[C@H](O)CCC34/C=N/NC(=O)c3ccccc3Cl)C1(O)CCC2C1=CC(=O)OC1 (stereo not given in full),nt,-4,4,-3,0,-1,
